Active and inactive are the calls of the source.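 Rule for the calls, unless noted: active = viability at or under a set limit in both replicates, limit being median viability minus 3 SD (cut at about 48% in these data, passing the limit was not always enough); inconclusive = at or under the limit in just one replicate; inactive = at or above the limit in both replicates.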
Assays:
[1] = Her2 expression decrease, cell viability multiplex – SKBR3 breast tumor cells, AlphaScreen, ATP viability, primary screen (AID 461;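 active = Her2 level under about 52% in both replicate screens, with viability over 70% of control, limit read from the data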;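 for Her2 level: lower value means less Her2 protein in the cells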;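 for viability: percent of carrier control wells set as 100% viability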); details: SKBR3 Her2 protein level, 18-24 h, measured here: SKBR3 viability, ATP luminescence, at 10 µM
[2] = molecular target: Receptor tyrosine-protein kinase erbB-2 (Homo sapiens) (UniProt P04626); assay: as above; details: 18-24 h, at 10 µM, stronger effect = lower value
Chain of Receptor tyrosine-protein kinase erbB-2 (Homo sapiens) (P04626 whole entry, looked up): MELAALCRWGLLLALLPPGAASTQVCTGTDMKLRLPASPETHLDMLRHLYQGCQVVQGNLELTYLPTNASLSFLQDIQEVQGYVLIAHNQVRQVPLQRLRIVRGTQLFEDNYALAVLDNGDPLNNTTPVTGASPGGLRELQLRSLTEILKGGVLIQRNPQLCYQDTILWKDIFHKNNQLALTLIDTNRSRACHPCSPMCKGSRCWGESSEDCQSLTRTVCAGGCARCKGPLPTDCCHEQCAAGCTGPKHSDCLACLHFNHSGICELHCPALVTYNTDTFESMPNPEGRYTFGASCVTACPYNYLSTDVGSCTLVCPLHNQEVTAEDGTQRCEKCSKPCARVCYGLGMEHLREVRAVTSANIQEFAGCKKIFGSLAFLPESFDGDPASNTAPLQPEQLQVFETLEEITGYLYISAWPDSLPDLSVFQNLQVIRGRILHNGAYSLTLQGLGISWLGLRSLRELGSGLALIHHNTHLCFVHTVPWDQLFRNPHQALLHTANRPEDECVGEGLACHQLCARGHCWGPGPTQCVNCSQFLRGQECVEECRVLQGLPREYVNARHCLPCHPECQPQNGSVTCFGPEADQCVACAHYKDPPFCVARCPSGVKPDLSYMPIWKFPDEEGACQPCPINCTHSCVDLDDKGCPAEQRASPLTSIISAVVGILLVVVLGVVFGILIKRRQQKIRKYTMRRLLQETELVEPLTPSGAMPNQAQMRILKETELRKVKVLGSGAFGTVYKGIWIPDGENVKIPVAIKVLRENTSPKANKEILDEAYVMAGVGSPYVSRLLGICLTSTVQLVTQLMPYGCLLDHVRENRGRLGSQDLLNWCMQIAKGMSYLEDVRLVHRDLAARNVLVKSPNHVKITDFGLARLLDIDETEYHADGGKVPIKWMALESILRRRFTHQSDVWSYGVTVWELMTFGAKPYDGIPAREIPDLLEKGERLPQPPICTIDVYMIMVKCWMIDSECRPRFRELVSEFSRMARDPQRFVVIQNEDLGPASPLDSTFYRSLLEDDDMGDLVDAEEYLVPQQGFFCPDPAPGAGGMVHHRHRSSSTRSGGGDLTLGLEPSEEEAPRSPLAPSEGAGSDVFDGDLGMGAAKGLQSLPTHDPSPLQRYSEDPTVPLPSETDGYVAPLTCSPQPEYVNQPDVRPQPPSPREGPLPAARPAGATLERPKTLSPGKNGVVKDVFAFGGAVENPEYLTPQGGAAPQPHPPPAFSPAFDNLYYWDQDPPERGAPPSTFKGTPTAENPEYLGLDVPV

[3] = reduced viability of SK-BR-3 breast cancer cells – cell-based, 24 h, human, pilot screen (AID 572;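 active = viability at or below 10% of carrier control in both of two separate runs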;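 note: compound exposure lasted between 18 and 24 h rather than exactly 24 h; 100% = carrier-treated control wells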); details: SK-BR-3 viability, CellTiter-Glo luminescence, at 10 µM, stronger effect = lower value
[4] = HUVEC growth inhibition – cell-based, human, primary screen (AID 575;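 active = viability at or below 30% in both replicate assays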;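 note: 100% = median of untreated cell wells with 0.1% DMSO on each plate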); details: HUVEC proliferation, CellTiter-Glo luminescence, 72 h; at 10 µM; stronger effect = lower value
Method in brief: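 Test system: primary human umbilical vein endothelial cells. Quantity: 1250 cells/well. Compound: single 10 µM dose, 0.1% DMSO, from 5x medium stock. Timing: 72 h treatment at 37 °C. Detection: ATP-based CellTiter-Glo luminescent read. Benchmarks: vehicle and MePR control wells. Format: 384-well plates coated with collagen.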

[5] = H69AR cell proliferation blockers – human, duplicate replicates, primary screen (AID 580); details: H69AR lung tumor cells viability, ATP luminescence, 72 h; at 10 µM; stronger effect = lower value;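 note: 100% = mean luminescence of untreated wells and 0% = no signal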
[6] = MRP1 drug-resistance reversers in H69AR cells – cell-based, doxorubicin co-treatment, pilot screen (AID 601;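 active = viability loss from added drug above about 55%, and viability with drug at most 40%, in both replicates, limit read from the data, passing the limit was not always enough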); details: CellTiter-Glo, 72 h, at 10 µM; for differential viability (reversal): stronger effect = higher value
[7] = yeast transport mutant growth inhibition pilot in 384-well plates, post-Golgi transport modulator project (AID 636; in the data active = inhibition above about 31%); details: absorbance 615 nm, about 18 h, stronger effect = higher value
[8] = growth suppression of yeast trafficking mutant, preliminary HTS, modulators of trafficking downstream of Golgi apparatus project, 1536-format plate, OD 615 nm (AID 637; in the data active = inhibition above about 30%); details: yeast transport mutant growth, absorbance 615 nm, 18 h; stronger effect = higher value
[9] = H69AR cells + 2 uM doxorubicin, measured here: viability with 2 uM doxorubicin, stronger effect = lower value
[10] = H69AR cells, compound alone cytotoxicity

Compound | viability [1] [%] | Her2 level [2] | viability [3] | viability [4] | viability [5] | differential viability (reversal) ([6]; H69AR cells + 2 uM doxorubicin) | viability [6, 9] [%] | viability [6, 10] [%] | inhibition [7] | inhibition [8]
Cc1cccc(COc2ccc(/C(O)=C3\C(=O)C(=O)N(CCN(C)C)C3c3ccncc3)cc2)c1 (stereo not given) | 108 | 94% (inactive) | 108% (inactive) | 105% (inactive) | 97.3% (inactive) | -3.29% (inactive) | 101 | 97.3 | -2.11% (inactive) | 3.28% (inactive)
CCN1CCCC1CN=Cc1c(O)n(-c2ccccc2)c(=O)c2ccccc12 (stereo not given) | 82 | 106% (inactive) | 82% (inactive) | 96.9% (inactive) | 92.9% (inactive) | -2.08% (inactive) | 95 | 92.9 | -6.89% (inactive) | -2.54% (inactive)
N#C/C(C(=O)N1CCOCC1)=C1/SC(Cc2ccccc2)C(=O)N1c1ccccc1 (stereo not given) | 92 | 90.5% (inactive) | 92% (inactive) | 99.4% (inactive) | 98.4% (inactive) | -3.21% (inactive) | 102 | 98.4 | -3.55% (inactive) | -4.91% (inactive)
O=C(Nc1nccs1)NC(C(F)(F)F)C(F)(F)F | 104 | 87.5% (inactive) | 104% (inactive) | 93% (inactive) | 95.1% (inactive) | -0.09% (inactive) | 95.1 | 95.1 | -6.44% (inactive) | -0.16% (inactive)
CCN(CC)c1ccc(CNc2ccc(Br)cn2)cc1 | 108 | 92.5% (inactive) | 108% (inactive) | 106% (inactive) | 90.7% (inactive) | -14.7% (inactive) | 105 | 90.7 | -0.66% (inactive) | -3.11% (inactive)
CCOCC(=O)Nc1ccc(S(=O)(=O)N2CCOCC2)cc1 | 95 | 85% (inactive) | 95% (inactive) | 92.3% (inactive) | 82.5% (inactive) | 6.46% (inactive) | 76.1 | 82.5 | -4.67% (inactive) | -2.7% (inactive)
CC(O)c1c(OCc2ccccc2)ncnc1OCc1ccccc1 (stereo not given) | 83.5 | 82.5% (inactive) | 83.5% (inactive) | 59.5% (inactive) | 93.8% (inactive) | 14.6% (inactive) | 79.3 | 93.8 | -2.73% (inactive) | 1.48% (inactive)
CC(=O)N1CCc2cc(Br)cc(S(=O)(=O)NCCCN3CCCC(C)C3)c21 (stereo not given) | 83 | 93% (inactive) | 83% (inactive) | 89.9% (inactive) | 91.8% (inactive) | 0.035% (inactive) | 91.7 | 91.8 | -2.57% (inactive) | -3.93% (inactive)
N[C@@H](Cc1ccccc1)c1nnc2sc(SCc3ccccc3)nn12 | 90 | 84.5% (inactive) | 90% (inactive) | 85.2% (inactive) | 87.9% (inactive) | 11.5% (inactive) | 76.4 | 87.9 | -3.07% (inactive) | 0.48% (inactive)
CCNCCNC(=O)c1c(O)c2ccccc2n(CC)c1=O | 126 | 90.5% (inactive) | 126% (inactive) | 84.7% (inactive) | 89.1% (inactive) | 4.78% (inactive) | 84.3 | 89.1 | -4.87% (inactive) | 0.81% (inactive)
O=c1[nH]c2sc3c(c2c2nncn12)CCCC3 | 136 | 114% (inactive) | 136% (inactive) | 76.4% (inactive) | 100% (inactive) | 7.53% (inactive) | 92.7 | 100 | -6.16% (inactive) | 2.54% (inactive)
COc1ccccc1C1/C(=C(\O)c2c(C)nc3c(C)cccn23)C(=O)C(=O)N1CCCN(C)C (stereo not given) | 102 | 79.5% (inactive) | 102% (inactive) | 85.3% (inactive) | 102% (inactive) | 12.5% (inactive) | 89.2 | 102 | -7.43% (inactive) | 5.67% (inactive)
CC(=O)OC1c2ccccc2C(=O)N1c1ccccc1C (stereo not given) | 100 | 106% (inactive) | 100% (inactive) | 99.9% (inactive) | 105% (inactive) | 14.2% (inactive) | 91.2 | 105 | 0.64% (inactive) | 0.83% (inactive)
Cc1c(Cl)cnc(NC(=O)COC(=O)C(NC(=O)c2ccco2)C(C)C)c1Cl (stereo not given) | 86 | 85% (inactive) | 86% (inactive) | 92.4% (inactive) | 83.2% (inactive) | 10.7% (inactive) | 72.5 | 83.2 | -1.89% (inactive) | -4.76% (inactive)
Cc1cc(-c2ccccc2)c(C#N)c(N)n1 | 114 | 91% (inactive) | 114% (inactive) | 81.9% (inactive) | 99.3% (inactive) | 6.5% (inactive) | 92.8 | 99.3 | -2.3% (inactive) | -0.98% (inactive)
Cc1cc(NC(=O)CCC(=O)N(CC(=O)NC2CCCC2)Cc2ccc(F)cc2)no1 | 101 | 94% (inactive) | 101% (inactive) | 88.9% (inactive) | 95.6% (inactive) | 12.9% (inactive) | 82.7 | 95.6 | -5.87% (inactive) | -5.08% (inactive)
COCCn1c(C)cc(C(=O)COC(=O)c2n[nH]c3ccccc23)c1C | 97.5 | 84% (inactive) | 97.5% (inactive) | 92.5% (inactive) | 81.3% (inactive) | -2.8% (inactive) | 84.1 | 81.3 | -8.24% (inactive) | 0.98% (inactive)
COc1ccc(C(=O)CSc2nnc(C3CCCCC3)n2N)c(OC)c1 | 91.5 | 105% (inactive) | 91.5% (inactive) | 119% (inactive) | 83.3% (inactive) | 2% (inactive) | 81.3 | 83.3 | -4% (inactive) | -6.23% (inactive)
COc1cc(-c2noc(-c3cccc(Cl)c3)n2)cc(OC)c1OC | 92.5 | 86% (inactive) | 92.5% (inactive) | 68% (inactive) | 80.5% (inactive) | -10.1% (inactive) | 90.6 | 80.5 | -5.73% (inactive) | 0.97% (inactive)
CC(C)CCNC(=O)NC(=O)CN1C(=O)NC2(CCCCC2)C1=O | 90 | 120% (inactive) | 90% (inactive) | 104% (inactive) | 96.9% (inactive) | -4.12% (inactive) | 101 | 96.9 | 1.32% (inactive) | 10.9% (inactive)
COc1ccc(C2=NOC(C(=O)NCc3ccc(F)cc3)C2)cc1OC (stereo not given) | 95.5 | 87.5% (inactive) | 95.5% (inactive) | 42% (inactive) | 29.3% (active) | -34.5% (inactive) | 63.9 | 29.3 | -1.32% (inactive) | 5.4% (inactive)
O=C(CCS(=O)(=O)c1cccc2nonc12)Nc1cccc2c1CCCC2 | 94.5 | 114% (inactive) | 94.5% (inactive) | 103% (inactive) | 95.5% (inactive) | 12% (inactive) | 83.5 | 95.5 | -6.44% (inactive) | -3.65% (inactive)
Cc1nn(-c2ccc(F)cc2)c2nc(N)c(C#N)c(-c3cccs3)c12 | 80.5 | 75.5% (inactive) | 80.5% (inactive) | 85.4% (inactive) | 86.2% (inactive) | 4.98% (inactive) | 81.3 | 86.2 | -0.79% (inactive) | 3.44% (inactive)
CC(=O)C1=C(O)C(=O)N(Cc2ccco2)C1c1ccc(F)cc1 (stereo not given) | 102 | 110% (inactive) | 102% (inactive) | 123% (inactive) | 109% (inactive) | 8.52% (inactive) | 100 | 109 | 1.07% (inactive) | -5% (inactive)
COCCNC(=O)Cn1nc(C(F)(F)F)c(Br)c1C | 118 | 104% (inactive) | 118% (inactive) | 90.4% (inactive) | 108% (inactive) | 15.8% (inactive) | 92.5 | 108 | -4.27% (inactive) | -0.81% (inactive)
CCS(=O)(=O)N1CCCC(c2nc(-c3cccc(OC)c3)no2)C1 (stereo not given) | 100 | 110% (inactive) | 100% (inactive) | 96.7% (inactive) | 92.7% (inactive) | 0.525% (inactive) | 92.2 | 92.7 | -3.84% (inactive) | -2.7% (inactive)
CC(CCc1ccccc1)NCc1ccncc1 (stereo not given) | 102 | 99.5% (inactive) | 102% (inactive) | 108% (inactive) | 84.9% (inactive) | -4.29% (inactive) | 89.2 | 84.9 | -6.53% (inactive) | 0.48% (inactive)
O=S(=O)(NCCc1ccccn1)c1cccs1 | 99 | 93% (inactive) | 99% (inactive) | 97.4% (inactive) | 101% (inactive) | 2.29% (inactive) | 98.3 | 101 | -7.07% (inactive) | 4.1% (inactive)
CCOC(=O)c1c(C)[nH]c(C(=O)COC(=O)C2CC2C)c1C (stereo not given) | 117 | 116% (inactive) | 117% (inactive) | 99.4% (inactive) | 102% (inactive) | 15.7% (inactive) | 85.8 | 102 | -4.93% (inactive) | 0.48% (inactive)

— PubChem BioAssay
